Reference: ChEMBL document CHEMBL4396895, “Identification and Optimization of Novel Cathepsin C Inhibitors Derived from EGFR Inhibitors” (J Med Chem, 2019)
Activity calls are given as the source filed them. No cut-off for these calls is given here.

Experiments:
Dipeptidyl peptidase 1 [1] = target: T1, Dipeptidyl peptidase 1 (Homo sapiens, UniProt P53634); assay: Inhibition of CatL-activated recombinant human C-terminal His10-tagged cathepsin C (25 to 463 residues) expressed in mouse myeloma cells using Gly-Phe-AFC as substrate preincubated for 3 hrs followed by substrate addition and measured after 60 mins; format: cell-free
Procedure, shortened: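 Activated rhCatC was diluted to 4.4 nM in 25 mM MES, 50 mM NaCl, 5 mM DTT, 0.01% Triton X-100, pH 6.0. It was preincubated with compound (added in 10% DMSO) for 3 h at RT. Gly-Phe-AFC was then added to 100 μM final and read as fluorescence after 60 min. IC50 came from a sigmoidal nonlinear fit; values are means of at least two experiments.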

Dipeptidyl peptidase 1 [2] = target: T1, Dipeptidyl peptidase 1; assay: Inhibition of cathepsin C (unknown origin)
Procedure, shortened: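 Enzyme preincubated with compound 3 h at RT. Gly-Phe-AFC added (100 μM final) and product fluorescence read after 60 min. IC50 from sigmoidal nonlinear regression, mean of at least two experiments.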

[3] = target: Epidermal growth factor receptor (Homo sapiens, UniProt P00533); assay: Inhibition of EGFR (unknown origin) up to 10 uM using biotin-labelled peptide as substrate preincubated for 2 hrs followed by substrate addition and measured after 30 mins by HTRF FRET assay
Procedure, shortened: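 EGFR WT was used at 0.1 nM final in 50 mM HEPES pH 7.0, 0.02% NaN3, 0.01% BSA, 0.1 mM orthovanadate, 10 mM MgCl2, 2.5 mM DTT, 6.25 nM SEB. It was preincubated with compound for 2 h. Biotin-peptide (1.4 μM) and ATP (20 μM) were then added for 30 min at RT. Read-out was HTRF/TR-FRET (Ex 320, Em 615/665 nm) with a sigmoidal curve fit.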

Cathepsin S = Cathepsin S (Homo sapiens, UniProt P25774); assay: Inhibition of recombinant human C-terminal polyhistidine-tagged cathepsin S (Met1 to Ile331 residues) expressed in HEK293 cells using MCA-Arg-Pro-Lys-Pro-Val-Glu-NVAL-Trp-Arg-Lys(DNP)-NH2 as substrate preincubated for 30 mins followed by substrate addition and measured after 30 mins
Procedure, shortened: (§1)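 Recombinant human cathepsin was preincubated with compound for 30 min at RT, then reacted with substrate for 30 min. CatB and CatL were read with Z-Leu-Arg-AMC (Ex 380/Em 460 nm). CatS was read with MCA-Arg-Pro-Lys-Pro-Val-Glu-Nva-Trp-Arg-Lys(DNP)-NH2 (Ex 320/Em 405 nm). E-64 served as inhibitor control.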

[4] = Intrinsic clearance in human liver microsomes assessed per mg protein measured after 60 mins in presence of NADPH by LC-MS/MS analysis; format: ADME, Microsome; settings: read-out: CLH
[5] = Intrinsic clearance in rat liver microsomes assessed per mg protein measured after 60 mins in presence of NADPH by LC-MS/MS analysis; format: ADME, Microsome; settings: read-out: CLH
Cytochrome P450 3A4 = Cytochrome P450 3A4 (Homo sapiens, UniProt P08684); assay: Inhibition of CYP3A4 (unknown origin); format: ADME
Procedure, shortened: (§2)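 Tested against recombinant human cytochrome P450 isoforms 1A2, 2D6, 3A4, 2C9 and 2C19.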

Procathepsin L = Procathepsin L (Homo sapiens, UniProt P07711); assay: Inhibition of recombinant human C-terminal His6-tagged cathepsin L (Glu113 to Val333 and Ala114 to Val333 residues) expressed in mouse myeloma cells using Z-Leu-Arg-AMC as substrate preincubated for 30 mins followed by substrate addition and measured after 30 mins; procedure, shortened: as §1
Dipeptidyl peptidase 1 [6] = target: T1, Dipeptidyl peptidase 1; assay: Inhibition of cathepsin C in human THP1 cells using H-Gly-Phe-AFC as substrate preincubated for 4 hrs followed by substrate addition and measured after 60 mins; format: cell-based
Procedure, shortened: (§3)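 THP1 or U937 cells, grown in RPMI 1640 with 10% FBS, were seeded at 1.0 × 10^6/mL. They were preincubated with threefold serial dilutions of compound for 4 h at 37 °C. H-Gly-Phe-AFC was then added from a 100 μM solution and fluorescence was read after 60 min at 37 °C. Values are means of at least two experiments.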

Dipeptidyl peptidase 1 [7] = target: T1, Dipeptidyl peptidase 1; assay: Inhibition of cathepsin C in human U937 cells using H-Gly-Phe-AFC as substrate preincubated for 4 hrs followed by substrate addition and measured after 60 mins; format: cell-based; procedure, shortened: as §3
Cytochrome P450 1A2 = target: T2, Cytochrome P450 1A2 (Homo sapiens, UniProt P05177); assay: Inhibition of CYP1A2 (unknown origin); format: ADME; procedure, shortened: as §2
T2 sequence (P05177 whole entry): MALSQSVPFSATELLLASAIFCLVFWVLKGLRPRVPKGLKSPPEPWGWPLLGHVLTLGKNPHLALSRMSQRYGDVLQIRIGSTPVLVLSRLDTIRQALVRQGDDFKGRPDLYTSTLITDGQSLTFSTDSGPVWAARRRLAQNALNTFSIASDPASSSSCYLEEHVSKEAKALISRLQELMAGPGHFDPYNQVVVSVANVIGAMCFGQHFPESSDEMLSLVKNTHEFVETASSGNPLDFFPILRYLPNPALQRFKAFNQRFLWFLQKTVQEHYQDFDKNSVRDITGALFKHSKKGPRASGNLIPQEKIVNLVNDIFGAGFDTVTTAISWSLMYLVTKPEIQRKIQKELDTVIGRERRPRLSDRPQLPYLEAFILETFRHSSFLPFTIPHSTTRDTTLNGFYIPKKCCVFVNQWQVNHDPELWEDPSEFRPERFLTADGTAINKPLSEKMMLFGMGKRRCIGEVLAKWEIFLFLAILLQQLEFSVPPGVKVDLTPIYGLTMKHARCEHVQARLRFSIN

Cytochrome P450 2C9 = Cytochrome P450 2C9 (Homo sapiens, UniProt P11712); assay: Inhibition of CYP2C9 (unknown origin); format: ADME; procedure, shortened: as §2
[8] = Intrinsic clearance in mouse liver microsomes assessed per mg protein measured after 60 mins in presence of NADPH by LC-MS/MS analysis; format: ADME, Microsome; settings: read-out: CLH
Cytochrome P450 2D6 = Cytochrome P450 2D6 (Homo sapiens, UniProt P10635); assay: Inhibition of CYP2D6 (unknown origin); format: ADME; procedure, shortened: as §2
Cytochrome P450 2C19 = Cytochrome P450 2C19 (Homo sapiens, UniProt P33261); assay: Inhibition of CYP2C19 (unknown origin); format: ADME; procedure, shortened: as §2
Cathepsin B = Cathepsin B (Homo sapiens, UniProt P07858); assay: Inhibition of recombinant human C-terminal polyhistidine-tagged cathepsin B (Arg18 to Ile339 residues) expressed in HEK293 cells using Z-Leu-Arg-AMC as substrate preincubated for 30 mins followed by substrate addition and measured after 30 mins; procedure, shortened: as §1

Structure (SMILES) | IC50 (Dipeptidyl peptidase 1 [1]) | microsomal CLint [4] | microsomal CLint [5] | IC50 (Dipeptidyl peptidase 1 [6]) | IC50 (Dipeptidyl peptidase 1 [7]) | also measured
C=CC(=O)Nc1cc(Oc2nc(Nc3ccc(N4CCC(N(C)C)CC4)cn3)ccc2N2CCCCC2)ccc1C | 307 nM |  |  |  |  | 
C=CC(=O)Nc1cc(Nc2nccc(-c3cn(C)c4ccccc34)n2)c(OC)cc1N(C)CCN(C)C [OSIMERTINIB] |  |  |  |  |  | IC50 (Dipeptidyl peptidase 1 [2]): 32900 nM
C=CC(=O)Nc1cccc(Oc2nc(Nc3ccc(N4CCOCC4)cc3)ccc2Cl)c1 | > 10000 nM |  |  |  |  | 
C=CC(=O)Nc1cccc(Oc2nc(Nc3ccc(N4CCN(C)CC4)cc3OC)ccc2N(C)C)c1 | 1520 nM |  |  |  |  | 
C=CC(=O)Nc1ccc(C)c(Oc2nc(Nc3ccc(N4CCN(C)CC4)cc3OC)ccc2N2CCCC2)c1 | 505 nM |  |  |  |  | 
C#Cc1ccc(Nc2ccc(N3CCN(C)CC3)cc2OC)nc1Oc1cccc(NC(=O)C=C)c1 | 392 nM |  |  |  |  | 
C=CC(=O)Nc1cccc(Oc2nc(Nc3ccc(N4CCN(CC5CCCC5)CC4)cc3)ccc2Cl)c1 | > 10000 nM |  |  |  |  | 
C=CC(=O)Nc1cc(Oc2nc(Nc3ccc(N4CCN(C)CC4)cc3OC)ccc2N2CCCC2)ccc1OC | 140 nM |  |  | 21.3 nM | 70 nM | 
C=CC(=O)Nc1cccc(Oc2nc(Nc3cccc(CN)c3)ccc2Cl)c1 | 2150 nM |  |  |  |  | 
C=CC(=O)Nc1cccc(Oc2cccc(Nc3ccc(N4CCN(C)CC4)cc3OC)n2)c1 | 785 nM |  |  |  |  | 
C=CC(=O)Nc1cccc(Oc2nc(Nc3ccc(N4CCNCC4)cc3)ccc2Cl)c1 | 499 nM |  |  |  |  | 
C=CC(=O)Nc1cc(Oc2nc(Nc3ccc(N4CCN(C)CC4)cc3OC)ccc2N2CCOCC2)ccc1C | 59 to 59.3 nM | 1.9 µL/min/mg | 10 µL/min/mg | 3.9 nM | 5.9 nM | inhibition [3]: inactive; IC50 (Cathepsin S): > 10000 nM; IC50 (Cytochrome P450 3A4): > 10000 nM; IC50 (Procathepsin L): > 10000 nM; IC50 (Cytochrome P450 1A2): > 10000 nM; IC50 (Cytochrome P450 2C9): > 10000 nM; microsomal CLint [8]: 4 µL/min/mg; IC50 (Cytochrome P450 2D6): > 10000 nM; IC50 (Cytochrome P450 2C19): > 10000 nM; IC50 (Cathepsin B): 3000 to 10000 nM

More lines, in order of falling IC50 (Dipeptidyl peptidase 1 [1]), values ahead:

IC50 (Dipeptidyl peptidase 1 [1]) | microsomal CLint [4] | microsomal CLint [5] | IC50 (Dipeptidyl peptidase 1 [6]) | IC50 (Dipeptidyl peptidase 1 [7]) | Structure (SMILES) | also measured
46.5 nM | 3.7 µL/min/mg | 2 µL/min/mg | 2.8 nM | 4.7 nM | C=CC(=O)Nc1cc(Oc2nc(Nc3ccc(N4CCN(C)CC4)cc3OC)ccc2N2CCN(C)CC2)ccc1C | microsomal CLint [8]: 3 µL/min/mg
44 nM | 4.3 µL/min/mg | 23.1 µL/min/mg | 12.3 nM | 40.8 nM | C=CC(=O)Nc1cc(Oc2nc(Nc3ccc(N4CCN(C)CC4)cc3OC)ccc2N2CCCC2)ccc1C | inhibition [3]: inactive; IC50 (Cathepsin S): > 10000 nM; IC50 (Cytochrome P450 3A4): > 10000 nM; IC50 (Procathepsin L): 3000 to 10000 nM; IC50 (Cytochrome P450 1A2): 8750 nM; IC50 (Cytochrome P450 2C9): > 10000 nM; microsomal CLint [8]: 26.7 µL/min/mg; IC50 (Cytochrome P450 2D6): > 10000 nM; IC50 (Cytochrome P450 2C19): 9910 nM; IC50 (Cathepsin B): 3000 to 10000 nM
32.3 nM |  |  | 28.4 nM | 49.4 nM | C=CC(=O)Nc1cc(Oc2nc(Nc3ccc(N4CCN(C)CC4)cc3OC)ccc2N2CCC(O)C2)ccc1C (racemic) | 
17.6 nM | 2.9 µL/min/mg | 15 µL/min/mg | 2.7 nM | 5.8 nM | C=CC(=O)Nc1cc(Oc2nc(Nc3ccc(N4CCN(C)CC4)cc3)ccc2N2CCCCC2)ccc1C | inhibition [3]: inactive
15.6 nM | 2.5 µL/min/mg | 4.1 µL/min/mg | 1 nM | 2.2 nM | C=CC(=O)Nc1cc(Oc2nc(Nc3ccc(N4CCC(N(C)C)CC4)cc3OC)ccc2N2CCCCC2)ccc1C | microsomal CLint [8]: 4 µL/min/mg
4 nM | 3.9 µL/min/mg | 11 µL/min/mg | 6.7 nM | 11.5 nM | C=CC(=O)Nc1cc(Oc2nc(Nc3ccc(N4CCN(C)CC4)cc3OC)ccc2N2CCCC2)ccc1C(F)(F)F | inhibition [3]: inactive; microsomal CLint [8]: 866 µL/min/mg
